Assay results gathered from unrelated publications.
Medium: plasma
Route: intravenous

Compound | host | dose | notes | Vd
CCOC(=O)[C@@]12C[C@@H]1[C@@H](n1ccc3c(NC)nc(C#Cc4ccc(Cl)s4)nc31)[C@H](O)[C@@H]2O | male Sprague-Dawley rat | 0.5 mg/kg |  | 33.8 L/kg
O=C(c1cc(Cc2n[nH]c(=O)c3ccccc23)ccc1F)N1CCN(C(=O)C2CC2)CC1 | female Sprague-Dawley rat |  |  | 0.201 L
COc1cc(F)ccc1-c1ncnc(Nc2cccc(C[S@](C)(=N)=O)c2)n1 | male Wistar rat |  |  | 1 L/kg
CN1CCC(c2ccccc2CC(C)(C)Nc2nc(N3CCOCC3)nc(-n3c(C(F)F)nc4ccccc43)n2)CC1 | rat | 5 mg/kg | single dose | 23.7 L/kg
CCCCCCCCCCCCCCCc1ccc(CP(=O)(O)O)cc1 | male Sprague-Dawley rat | 5.8 mg/kg |  | 3.9 L/kg
CCCC[C@@H]1NC(=O)[C@H](Cc2ccc(O)cc2)NC(=O)[C@@H]2CCCN2C(=O)[C@H](CC(=O)O)NC(=O)[C@H](C)NC(=O)[C@H](Cc2ccccc2)NC(=O)[C@@H]2CSCCC(=O)N3CN(CN(C3)C(=O)CCSC[C@@H](C(=O)N[C@@H](C)C(N)=O)NC1=O)C(=O)CCSC[C@H](NC(C)=O)C(=O)N[C@@H](CC(C)(C)C)C(=O)N1CCC[C@H]1C(=O)N[C@@H](CCC(=O)O)C(=O)N[C@H](CCCCNC(=O)CCc1cn(CCOCCOCCOCCOCCOCCOCCOCCOCCOCCOCCNC(=O)c3cc(C(=O)NCCOCCOCCOCCOCCOCCOCCOCCOCCOCCOCCn4cc(CCC(=O)NCCCC[C@H]5NC(=O)[C@H](CCC(=O)O)NC(=O)[C@@H]6CCCN6C(=O)[C@H](CC(C)(C)C)NC(=O)[C@@H](NC(C)=O)CSCCC(=O)N6CN7CN(C6)C(=O)CCSC[C@H](NC(=O)[C@H](Cc6ccc(O)cc6)NC(=O)[C@@H]6CCCN6C5=O)C(=O)N[C@@H](Cc5ccccc5)C(=O)N[C@@H](C)C(=O)N[C@@H](CC(=O)O)C(=O)N5CCC[C@H]5C(=O)N[C@@H](Cc5ccc(O)cc5)C(=O)N[C@@H](CCCC)C(=O)N[C@H](C(=O)N[C@@H](C)C(N)=O)CSCCC7=O)nn4)cc(C(=O)NCCOCCOCCOCCOCCOCCOCCOCCOCCOCCOCCn4cc(CCC(=O)N[C@H]5CSCCC(=O)N6CN7CN(C6)C(=O)CCSC[C@H](NC(=O)[C@@H](CC(=O)O)NC(=O)[C@H](Cc6cccc8ccccc68)NC(=O)[C@@H]6CCCN6C5=O)C(=O)N[C@@H](CCSC)C(=O)N[C@@H](CCCCNC(=N)N)C(=O)N[C@@H](CC(=O)O)C(=O)N[C@@H](Cc5c[nH]c6ccccc56)C(=O)N[C@@H](CO)C(=O)N[C@@H]([C@@H](C)O)C(=O)N5CCC[C@H]5C(=O)N5C[C@H](O)C[C@H]5C(=O)N[C@@H](Cc5c[nH]c6ccccc56)C(=O)N[C@H](C(N)=O)CSCCC7=O)nn4)c3)nn1)C(=O)N1CCC[C@H]1C(=O)N[C@@H](Cc1ccc(O)cc1)C(=O)N2 | rat | 2 mg/kg |  | 1 L/kg
Oc1c(-n2ccnn2)cnn1-c1cc(N2CCOCC2)ncn1 | male rat | 5 mg/kg |  | 0.62 L/kg
Cc1noc(-c2cc3cc(-c4nc(C(=O)NCc5ccncc5)[nH]c4C)ccc3[nH]2)n1 | Sprague-Dawley rat | 1 mg/kg |  | 1.5 L/kg
CCc1cc(OC)c2nccc(N3CCc4c(cc(Cn5ccnc5)cc4-c4cn(C)nc4C(F)(F)F)C3=O)c2c1 | male Sprague-Dawley rat | 3 mg/kg |  | 3.1 L/kg
C#Cc1cnc2nc(O)n(C(CC)CC)c2n1 | Sprague-Dawley rat | 1 mg/kg |  | 0.8 L/kg
COc1ccc2c(Cc3ccccc3F)c3[n+](cc2c1OC)CCc1cc2c(cc1-3)OCO2.[Br-] | rat | 5 mg/kg |  | 71.8 L/kg
CCCC[C@@H]1NC(=O)[C@H](Cc2ccc(O)cc2)NC(=O)[C@@H]2CCCN2C(=O)[C@H](CC(=O)O)NC(=O)[C@H](C)NC(=O)[C@H](Cc2ccccc2)NC(=O)[C@@H]2CSCCC(=O)N3CN(CN(C3)C(=O)CCSC[C@@H](C(=O)N[C@@H](C)C(N)=O)NC1=O)C(=O)CCSC[C@H](NC(C)=O)C(=O)N[C@@H](CC(C)(C)C)C(=O)N1CCC[C@H]1C(=O)N[C@@H](CCC(=O)O)C(=O)N[C@H](CCCCNC(=O)CCc1cn(CCOCCOCCOCCOCCOCCC(=O)N[C@H]3CSCCC(=O)N4CN5CN(C4)C(=O)CCSC[C@H](NC(=O)[C@@H](CC(=O)O)NC(=O)[C@H](Cc4cccc6ccccc46)NC(=O)[C@@H]4CCCN4C3=O)C(=O)N[C@@H](CCSC)C(=O)N[C@@H](CCCCNC(=N)N)C(=O)N[C@@H](CC(=O)O)C(=O)N[C@@H](Cc3c[nH]c4ccccc34)C(=O)N[C@@H](CO)C(=O)N[C@@H]([C@@H](C)O)C(=O)N3CCC[C@H]3C(=O)N3C[C@H](O)C[C@H]3C(=O)N[C@@H](Cc3c[nH]c4ccccc34)C(=O)N[C@H](C(N)=O)CSCCC5=O)nn1)C(=O)N1CCC[C@H]1C(=O)N[C@@H](Cc1ccc(O)cc1)C(=O)N2 | rat | 2 mg/kg |  | 1 L/kg
